ChEMBL document CHEMBL4014347, “Targeting Mycolic Acid Transport by Indole-2-carboxamides for the Treatment of Mycobacterium abscessus Infections” (J Med Chem, 2017)
In brackets after ≈: the same amount, converted by molar mass.

How the values were obtained:
[1] = tested on: Mycobacteroides abscessus; assay: Antibacterial activity against Mycobacterium abscessus CIP104536 after 3 to 5 days by two fold serial dilution method; type: functional
Summary of the method: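 Broth microdilution per CLSI in cation-adjusted Mueller–Hinton broth; exponential-phase inoculum 5 × 10^6 CFU/mL; two-fold serial dilutions from highest concentration, solvent wells as control; 30 °C for 3−5 days; MIC read visually and confirmed by absorbance at 560 nm; triplicate on three independent occasions.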

[2] = tested on: Mycobacterium tuberculosis; assay: Antibacterial activity against Mycobacterium tuberculosis by AlamarBlue assay; type: functional
[3] = tested on: Vero; assay: Cytotoxicity against African green monkey Vero cells; type: cell-based; conditions: Chlorocebus sabaeus
[4] = tested on: Mycobacterium tuberculosis; assay: Inhibition of C-terminal His-tagged Mycobacterium tuberculosis Ag85C expressed in Escherichia coli C41 (DE3) at 2.5 to 50 uM after 1 hr by resorufin butyrate-based fluorescence assay
Summary of the method: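 Purified Ag85C mycolyltransferase activity measured with the fluorescent probe resorufin butyrate; compounds tested at 2.5 to 50 μM.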

[5] = Selectivity index, ratio of IC50 for African green monkey Vero cells to MIC for Mycobacterium abscessus CIP104536; type: toxicity; conditions: read-out: Selectivity Index
[6] = Selectivity index, ratio of IC50 for African green monkey Vero cells to MIC=<90 for Mycobacterium tuberculosis; type: toxicity; conditions: read-out: Selectivity Index
[7] = tested on: Mycobacteroides abscessus; assay: Antibacterial activity against Mycobacterium abscessus CIP_OK4-10 harboring MAB_4508 g925c/A309P mutant after 3 to 5 days by two fold serial dilution method; type: functional
Summary of the method: (§1)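 Broth microdilution in cation-adjusted Mueller−Hinton broth per CLSI; inoculum 5 × 10^6 CFU/mL of exponential-phase bacteria; two-fold serial dilutions, solvent-only wells as control; 30 °C for 3−5 days; MIC read visually and confirmed by absorbance at 560 nm; triplicate on three independent occasions.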

[8] = tested on: Mycobacteroides abscessus; assay: Antibacterial activity against Mycobacterium abscessus CIP_PIPD1 harboring MAB_4508 g925c/A309P mutant after 3 to 5 days by two fold serial dilution method; type: functional; summary of the method: as §1
[9] = tested on: Mycobacteroides abscessus; assay: Antibacterial activity against non CF patient derived Mycobacterium abscessus subsp. abscessus isolate CIP104536 smooth variant after 3 to 5 days by two fold serial dilution method; type: functional; summary of the method: as §1

Structure (SMILES)	MIC [1]	MIC=<90 [2]	IC50 [3]	also measured
C[C@@H](NC(=O)c1cc2c(Cl)cc(Cl)cc2[nH]1)C1CCCCC1	0.5 µg/mL (≈ 1.47 µM)	2 µg/mL (≈ 5.9 µM)	–	–
O=C(NC1CCCCCCC1)c1cc2cc(Cl)ccc2o1	0.5 µg/mL (≈ 1.64 µM)	8 µg/mL (≈ 26.2 µM)	–	–
CO[C@H]1/C=C/O[C@@]2(C)Oc3c(C)c(O)c4c(O)c(c(/C=N/N5CCN(C)CC5)c(O)c4c3C2=O)NC(=O)/C(C)=C\C=C\[C@H](C)[C@H](O)[C@@H](C)[C@@H](O)[C@@H](C)[C@H](OC(C)=O)[C@@H]1C [RIFAMPIN]	–	–	> 256 µg/mL	–
O=c1c2ccccc2[se]n1-c1ccccc1	–	–	–	inhibition [4]: Dose-dependent effect
CCCCCCCCNC(=O)c1cc2c(Cl)cc(Cl)cc2[nH]1	> 32 µg/mL	128 µg/mL (≈ 375 µM)	–	–
Cc1cc(C)c2cc(C(=O)NC3CCCCCC3)[nH]c2c1	0.125 µg/mL (≈ 0.44 µM)	0.0039 µg/mL (≈ 0.0137 µM)	16 µg/mL (≈ 56.3 µM)	selectivity ratio [5]: 128; selectivity ratio [6]: 4100
O=C(NC1CCCCCCC1)c1cc2c(C(F)(F)F)cc(C(F)(F)F)cc2[nH]1	0.5 µg/mL (≈ 1.23 µM)	0.0156 µg/mL (≈ 0.0384 µM)	–	–
C[C@@H]1[C@@H](NC(=O)c2cc3ccc(Br)cc3[nH]2)C[C@H]2C[C@@H]1C2(C)C	0.125 µg/mL (≈ 0.333 µM)	0.0039 µg/mL (≈ 0.0104 µM)	–	–
O=C(NC1CCC2(CCCCC2)CC1)c1cc2c(Cl)cc(Cl)cc2[nH]1	> 32 µg/mL	0.001953 µg/mL (≈ 0.00515 µM)	≥ 64 µg/mL	selectivity ratio [5]: ≥ 2; selectivity ratio [6]: ≥ 32800
Cc1cc(C)c2cc(C(=O)NC34CC5CC(CC(C5)C3)C4)oc2c1	1 µg/mL (≈ 3.09 µM)	1 µg/mL (≈ 3.09 µM)	–	–
Cc1cc(C)c2[nH]c(C(=O)NC3CCCCCC3)cc2c1	0.25 µg/mL (≈ 0.879 µM)	0.0625 µg/mL (≈ 0.22 µM)	–	–
O=C(NC12CC3CC(CC(C3)C1)C2)c1cc2ccc(Br)cc2[nH]1	16 µg/mL (≈ 42.9 µM)	0.0156 µg/mL (≈ 0.0418 µM)	≥ 64 µg/mL	selectivity ratio [5]: ≥ 4; selectivity ratio [6]: ≥ 4100
Cc1ccccc1CN1CCC(O)(c2ccc(Cl)c(C(F)(F)F)c2)CC1	–	–	–	MIC [7]: 8 µg/mL (≈ 20.8 µM); MIC [8]: 8 µg/mL (≈ 20.8 µM); MIC [9]: 0.125 µg/mL (≈ 0.326 µM)
Cc1cccc2cc(C(=O)NC3CCCCCC3)[nH]c12	16 µg/mL (≈ 59.2 µM)	1 µg/mL (≈ 3.7 µM)	–	–
O=C(NC1CCCCCC1)c1cc2c(F)cc(F)cc2[nH]1	0.125 µg/mL (≈ 0.428 µM)	0.031 µg/mL (≈ 0.106 µM)	–	–
C[C@@H]1[C@@H](NC(=O)c2cc3c(F)cc(F)cc3[nH]2)C[C@H]2C[C@@H]1C2(C)C	32 µg/mL (≈ 96.3 µM)	0.0039 µg/mL (≈ 0.0117 µM)	≥ 64 µg/mL	selectivity ratio [5]: ≥ 2; selectivity ratio [6]: ≥ 16400
